Experimental data: ChEMBL document CHEMBL1152820, “Plasmid-encoded ACC-4, an extended-spectrum cephalosporinase variant from Escherichia coli” (Antimicrob Agents Chemother, 2007)
In brackets after ≈: the same amount, converted by molar mass.

T1: Beta-lactamase ACC-4 (Escherichia coli, UniProt A4ZYU9)
T1 sequence (A4ZYU9 whole entry): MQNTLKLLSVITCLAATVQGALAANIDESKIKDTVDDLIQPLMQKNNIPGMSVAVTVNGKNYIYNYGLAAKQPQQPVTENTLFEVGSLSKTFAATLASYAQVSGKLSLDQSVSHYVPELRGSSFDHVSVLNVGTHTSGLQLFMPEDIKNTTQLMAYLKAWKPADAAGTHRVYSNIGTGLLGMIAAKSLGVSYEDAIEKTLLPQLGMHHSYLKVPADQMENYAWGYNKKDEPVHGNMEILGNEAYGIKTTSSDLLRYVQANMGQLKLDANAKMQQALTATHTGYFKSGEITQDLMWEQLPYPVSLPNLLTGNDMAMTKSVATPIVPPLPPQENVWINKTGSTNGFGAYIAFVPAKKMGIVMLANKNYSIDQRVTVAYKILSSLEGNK


How the values were obtained:
Escherichia coli [1] = test: Antimicrobial activity against Escherichia coli MC4100 harboring pA-acc1 plasmid by agar dilution technique; format: functional
Escherichia coli [2] = test: Antimicrobial activity against Escherichia coli MC4100 harboring pB-acc1 plasmid by agar dilution technique; format: functional
Escherichia coli [3] = test: Antimicrobial activity against Escherichia coli MC4100 harboring pA-acc4 plasmid by agar dilution technique; format: functional
Escherichia coli [4] = test: Antimicrobial activity against Escherichia coli MC4100 harboring pB-acc4 plasmid by agar dilution technique; format: functional
Beta-lactamase ACC-4 = target: T1, Beta-lactamase ACC-4; test: Inhibition of Escherichia coli beta-lactamase ACC4
Outline: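 ACC-4 from mid-log E. coli(pS18-d): sonicated, ultracentrifuged, Q-Sepharose flowthrough then S-Sepharose (0–0.6 M NaCl gradient, phosphate pH 6.8), >95% pure by SDS-PAGE.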

Escherichia coli [5] = test: Antimicrobial activity against Escherichia coli MC4100 harboring pBCSK plasmid by agar dilution technique; format: functional
Escherichia coli [6] = test: Antimicrobial activity against Escherichia coli MC4100 harboring pACYC184 plasmid by agar dilution technique; format: functional
Hafnia alvei [7] = test: Activity of Hafnia alvei beta-lactamase ACC-1 assessed as nmol of compound hydrolysis per ug of protein
Hafnia alvei [8] = test: Activity of Hafnia alvei beta-lactamase ACC-1
Hafnia alvei [9] = test: Ratio of Vmax to Km for Hafnia alvei beta-lactamase ACC-1
[10] = substrate: CC(C)(O/N=C(\C(=O)N[C@@H]1C(=O)N2C(C(=O)[O-])=C(C[n+]3ccccc3)CS[C@H]12)c1csc(N)n1)C(=O)O; test: (§1) Activity of Escherichia coli beta-lactamase ACC4 by UV spectrophotometry
Outline: (§2)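 ACC-4 purified from E. coli carrying pS18-d, grown to mid-log in broth with 100 μg/ml ampicillin. Sonicated, then Q-Sepharose and S-Sepharose chromatography (NaCl 0 to 0.6 M, phosphate pH 6.8), >95% pure. Substrate hydrolysis at 30°C, pH 7.0, followed by UV spectrophotometry. kcat and Km are means of four independent measurements.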

[11] = substrate: CC(=O)OCC1=C(C(=O)O)N2C(=O)[C@@H](NC(=O)Cc3cccs3)[C@H]2SC1; test: as §1; outline: as §2
[12] = substrate: CC1(C)S[C@@H]2[C@H](NC(=O)Cc3ccccc3)C(=O)N2[C@H]1C(=O)O; test: as §1; outline: as §2
[13] = substrate: CO/N=C(\C(=O)N[C@@H]1C(=O)N2C(C(=O)[O-])=C(C[N+]3(C)CCCC3)CS[C@H]12)c1csc(N)n1; test: as §1; outline: as §2
[14] = substrate: CO[C@@]1(NC(=O)Cc2cccs2)C(=O)N2C(C(=O)O)=C(COC(N)=O)CS[C@@H]21; test: as §1; outline: as §2
[15] = substrate: CCN1CCN(C(=O)N[C@@H](C(=O)N[C@@H]2C(=O)N3[C@@H]2SC(C)(C)[C@@H]3C(=O)O)c2ccccc2)C(=O)C1=O; test: as §1; outline: as §2
[16] = substrate: CO/N=C(\C(=O)N[C@@H]1C(=O)N2C(C(=O)O)=C(COC(C)=O)CS[C@H]12)c1csc(N)n1; test: as §1; outline: as §2
[17] = substrate: CC(C)(O/N=C(\C(=O)N[C@@H]1C(=O)N2C(C(=O)[O-])=C(C[n+]3ccccc3)CS[C@H]12)c1csc(N)n1)C(=O)O; test: (§3) Ratio of Kcat to Km for Escherichia coli beta-lactamase ACC4 by UV spectrophotometry; outline: as §2
[18] = substrate: CC(=O)OCC1=C(C(=O)O)N2C(=O)[C@@H](NC(=O)Cc3cccs3)[C@H]2SC1; test: as §3; outline: as §2
[19] = substrate: CC1(C)S[C@@H]2[C@H](NC(=O)Cc3ccccc3)C(=O)N2[C@H]1C(=O)O; test: as §3; outline: as §2
[20] = substrate: CO/N=C(\C(=O)N[C@@H]1C(=O)N2C(C(=O)[O-])=C(C[N+]3(C)CCCC3)CS[C@H]12)c1csc(N)n1; test: as §3; outline: as §2
[21] = substrate: CCN1CCN(C(=O)N[C@@H](C(=O)N[C@@H]2C(=O)N3[C@@H]2SC(C)(C)[C@@H]3C(=O)O)c2ccccc2)C(=O)C1=O; test: as §3; outline: as §2
[22] = substrate: CO/N=C(\C(=O)N[C@@H]1C(=O)N2C(C(=O)O)=C(COC(C)=O)CS[C@H]12)c1csc(N)n1; test: as §3; outline: as §2

Row | Molecule | MIC (Escherichia coli [1]) | MIC (Escherichia coli [2]) | MIC (Escherichia coli [3]) | MIC (Escherichia coli [4]) | MIC (Escherichia coli [5]) | MIC (Escherichia coli [6]) | other results
1 | CO/N=C(\C(=O)N[C@@H]1C(=O)N2C(C(=O)[O-])=C(C[N+]3(C)CCCC3)CS[C@H]12)c1csc(N)n1 | 0.12 µg/mL (≈ 0.25 µM) | 0.12 µg/mL (≈ 0.25 µM) | 0.12 µg/mL (≈ 0.25 µM) | 0.25 µg/mL (≈ 0.52 µM) | – | – | –
2 | C[C@]1(/C=C\C#N)[C@H](C(=O)O)N2C(=O)C[C@H]2S1(=O)=O | – | – | – | – | – | – | IC50 (Beta-lactamase ACC-4): 10300 nM
3 | CC1(C)S[C@@H]2[C@H](NC(=O)[C@H](N)c3ccc(O)cc3)C(=O)N2[C@H]1C(=O)O [AMOXICILLIN] | > 512 µg/mL | > 512 µg/mL | > 512 µg/mL | > 512 µg/mL | 4 µg/mL (≈ 10.9 µM) | 4 µg/mL (≈ 10.9 µM) | –
4 | C[C@H]1[C@H](NC(=O)/C(=N\OC(C)(C)C(=O)O)c2csc(N)n2)C(=O)N1S(=O)(=O)O [AZTREONAM] | 0.5 µg/mL (≈ 1.15 µM) | 1 µg/mL (≈ 2.3 µM) | 2 µg/mL (≈ 4.59 µM) | 2 µg/mL (≈ 4.59 µM) | – | – | IC50 (Beta-lactamase ACC-4): 32 nM
5 | N[C@@H](C(=O)N[C@@H]1C(=O)N2C(C(=O)O)=C(Cl)CS[C@H]12)c1ccccc1 [CEFACLOR ANHYDROUS] | > 512 µg/mL | > 512 µg/mL | > 512 µg/mL | > 512 µg/mL | 2 µg/mL (≈ 5.44 µM) | 2 µg/mL (≈ 5.44 µM) | –
6 | CO/N=C(\C(=O)N[C@@H]1C(=O)N2C(C(=O)O)=C(COC(C)=O)CS[C@H]12)c1csc(N)n1 [CEFOTAXIME] | 8 µg/mL (≈ 17.6 µM) | 16 µg/mL (≈ 35.1 µM) | 32 µg/mL (≈ 70.3 µM) | 64 µg/mL (≈ 141 µM) | ≤ 0.06 µg/mL | ≤ 0.06 µg/mL | Vmax (Hafnia alvei [7]): < 0.01 nmol/min/µg
7 | CO[C@@]1(NC(=O)C2SC(=C(C(N)=O)C(=O)O)S2)C(=O)N2C(C(=O)O)=C(CSc3nnnn3C)CS[C@@H]21 (stereo partly drawn) [CEFOTETAN] | 1 µg/mL (≈ 1.74 µM) | 1 µg/mL (≈ 1.74 µM) | 1 µg/mL (≈ 1.74 µM) | 1 µg/mL (≈ 1.74 µM) | 0.5 µg/mL (≈ 0.869 µM) | 0.5 µg/mL (≈ 0.869 µM) | –
8 | CO[C@@]1(NC(=O)Cc2cccs2)C(=O)N2C(C(=O)O)=C(COC(N)=O)CS[C@@H]21 [CEFOXITIN] | 4 µg/mL (≈ 9.36 µM) | 4 µg/mL (≈ 9.36 µM) | 4 µg/mL (≈ 9.36 µM) | 4 µg/mL (≈ 9.36 µM) | 2 µg/mL (≈ 4.68 µM) | 2 µg/mL (≈ 4.68 µM) | Vmax (Hafnia alvei [7]): < 0.002 nmol/min/µg
9 | CC(C)(O/N=C(\C(=O)N[C@@H]1C(=O)N2C(C(=O)[O-])=C(C[n+]3ccccc3)CS[C@H]12)c1csc(N)n1)C(=O)O [CEFTAZIDIME] | 32 µg/mL (≈ 58.5 µM) | 128 µg/mL (≈ 234 µM) | 256 µg/mL (≈ 468 µM) | 512 µg/mL (≈ 937 µM) | 0.25 µg/mL (≈ 0.457 µM) | 0.25 µg/mL (≈ 0.457 µM) | Km (Hafnia alvei [8]): 17 µM; Vmax (Hafnia alvei [7]): < 0.025 nmol/min/µg; Vmax/Km (Hafnia alvei [9]): < 0.01
10 | CO/N=C(\C(=O)N[C@@H]1C(=O)N2C(C(=O)O)=C(CSc3nc(=O)c(O)nn3C)CS[C@H]12)c1csc(N)n1 [CEFTRIAXONE] | 16 µg/mL (≈ 28.9 µM) | 32 µg/mL (≈ 57.7 µM) | 32 µg/mL (≈ 57.7 µM) | 128 µg/mL (≈ 231 µM) | 0.12 µg/mL (≈ 0.216 µM) | 0.12 µg/mL (≈ 0.216 µM) | –
11 | CO/N=C(\C(=O)N[C@@H]1C(=O)N2C(C(=O)O)=C(COC(N)=O)CS[C@H]12)c1ccco1 [CEFUROXIME] | 128 µg/mL (≈ 302 µM) | 128 µg/mL (≈ 302 µM) | > 512 µg/mL | > 512 µg/mL | 1 µg/mL (≈ 2.36 µM) | 1 µg/mL (≈ 2.36 µM) | –
12 | CC(=O)OCC1=C(C(=O)O)N2C(=O)[C@@H](NC(=O)Cc3cccs3)[C@H]2SC1 [CEPHALOTHIN] | > 512 µg/mL | > 512 µg/mL | > 512 µg/mL | > 512 µg/mL | 2 µg/mL (≈ 5.04 µM) | 2 µg/mL (≈ 5.04 µM) | –
13 | Cc1onc(-c2ccccc2Cl)c1C(=O)N[C@@H]1C(=O)N2[C@@H]1SC(C)(C)[C@@H]2C(=O)O [CLOXACILLIN] | – | – | – | – | – | – | IC50 (Beta-lactamase ACC-4): 26 nM
14 | CCN1CCN(C(=O)N[C@@H](C(=O)N[C@@H]2C(=O)N3[C@@H]2SC(C)(C)[C@@H]3C(=O)O)c2ccccc2)C(=O)C1=O [PIPERACILLIN] | 64 µg/mL (≈ 124 µM) | 256 µg/mL (≈ 495 µM) | 32 µg/mL (≈ 61.8 µM) | 128 µg/mL (≈ 247 µM) | 0.5 µg/mL (≈ 0.966 µM) | 0.5 µg/mL (≈ 0.966 µM) | Km (Hafnia alvei [8]): 1.4 µM; Vmax (Hafnia alvei [7]): 0.17 nmol/min/µg; Vmax/Km (Hafnia alvei [9]): 0.12
15 | Beta-lactamase ACC-4 (Escherichia coli), A4ZYU9 (protein) MQNTLKLLSVITCLAATVQGALAANIDESKIKDTVDDLIQPLMQKNNIPGMSVAVTVNGKNYIYNYGLAAKQPQQPVTENTLFEVGSLSKTFAATLASYAQVSGKLSLDQSVSHYVPELRGSSFDHVSVLNVGTHTSGLQLFMPEDIKNTTQLMAYLKAWKPADAAGTHRVYSNIGTGLLGMIAAKSLGVSYEDAIEKTLLPQLGMHHSYLKVPADQMENYAWGYNKKDEPVHGNMEILGNEAYGIKTTSSDLLRYVQANMGQLKLDANAKMQQALTATHTGYFKSGEITQDLMWEQLPYPVSLPNLLTGNDMAMTKSVATPIVPPLPPQENVWINKTGSTNGFGAYIAFVPAKKMGIVMLANKNYSIDQRVTVAYKILSSLEGNK | – | – | – | – | – | – | Km [10]: 15 µM; kcat [10]: 1.5 s⁻¹; Km [11]: 30 µM; kcat [11]: 96 s⁻¹; Km [12]: 3.8 µM; kcat [12]: 0.59 s⁻¹; Km [13]: 73 µM; kcat [13]: 0.14 s⁻¹; kcat [14]: < 0.01 s⁻¹; Km [15]: 1.1 µM; kcat [15]: 0.13 s⁻¹; Km [16]: 9.4 µM; kcat [16]: 2.7 s⁻¹; kcat/Km [17]: 0.1 s⁻¹ µM⁻¹; kcat/Km [18]: 3.2 s⁻¹ µM⁻¹; kcat/Km [19]: 0.16 s⁻¹ µM⁻¹; kcat/Km [20]: 0.002 s⁻¹ µM⁻¹; kcat/Km [21]: 0.12 s⁻¹ µM⁻¹; kcat/Km [22]: 0.29 s⁻¹ µM⁻¹
